In ChEMBL document CHEMBL4020823, “Highly Selective, Potent, and Oral mTOR Inhibitor for Treatment of Cancer as Autophagy Inducer” (J Med Chem, 2018):
Calls of active or inactive are those of the source. The rule behind the calls is not given here.

Tests used:
MCF7 [1] = experiment: Growth inhibition of human MCF7 cells after 72 hrs by CCK8 assay; format: functional, cell-based; conditions: MCF7, 72 h
In short: (§1)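 Cells were seeded at 2000–3000 per well and grown 24 h in serum-containing medium. They were then exposed to serially diluted compound for 72 h at 37 °C, 5% CO2. CCK8 reagent was added for 1–4 h and absorbance read at 450 nm. Inhibition = (AC − AS)/(AC − Ab) × 100%. IC50 is the average of at least three independent determinations.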

T47D [2] = experiment: Growth inhibition of human T47D cells after 72 hrs by CCK8 assay; format: functional, cell-based; in short: as §1
SK-OV-3 = experiment: Growth inhibition of human SKOV3 cells after 72 hrs by CCK8 assay; format: functional, cell-based; conditions: SK-OV-3, 72 h; in short: as §1
mTOR/FKBP12A/FKBP12B = mTOR/FKBP12A/FKBP12B (Homo sapiens, UniProt P42345+P62942+P68106); experiment: Inhibition of full length recombinant human mTOR/FKBP12; format: protein-complex assay
[3] = biological target: Serine-protein kinase ATM (Homo sapiens, UniProt Q13315); experiment: Inhibition of full length recombinant human ATM
Mus musculus [4] = organism: Mus musculus; experiment: Inhibition of full length recombinant mouse PI3K p85alpha/p110alpha E545K mutant at 1 uM relative to control
In short: (§2)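 Eurofins KinaseProfiler panel with compound at a single 1 μM concentration. ATP at the Km of each kinase. Result is % inhibition, mean of two independent experiments.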

[5] = biological target: PI3K p110 beta/p85 beta (Mus musculus) (UniProt Q8BTI9+O08908); experiment: Inhibition of full length recombinant mouse PI3K p110beta/p85beta at 1 uM relative to control; format: protein-complex assay; in short: as §2
[6] = biological target: PI3K p110 delta/p85 alpha (Mus musculus) (UniProt P26450+O35904); experiment: Inhibition of full length recombinant mouse PI3K p110delta/p85alpha at 1 uM relative to control; format: protein-complex assay; in short: as §2
Mus musculus [7] = organism: Mus musculus; experiment: Inhibition of full length recombinant mouse p85alpha/PI3K p110alpha E542K mutant at 1 uM relative to control; in short: as §2
[8] = test system: PI3-kinase p110-alpha/p85-alpha (Homo sapiens), P27986+P42336 [H1047R]; experiment: Inhibition of full length recombinant human p85alpha/PI3K p110alpha H1047R mutant at 1 uM relative to control; in short: as §2
[9] = test system: PI3-kinase p110-alpha/p85-alpha (Homo sapiens), P27986+P42336 [E545K]; experiment: Inhibition of full length recombinant human p85alpha/PI3K p110alpha E545K mutant at 1 uM relative to control; in short: as §2
MCF7 [10] = experiment: Cell cycle arrest in human MCF7 cells assessed as decrease in S-phase at 0.25 to 0.5 uM after 24 hrs by propidium iodide-staining based flow cytometric analysis; format: functional
In short: (§3)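 Cells were seeded at 5 × 10^5 cells/mL. At 24 h after plating they were treated with increasing concentrations for 24 h, washed in PBS, and fixed in ice-cold 70% ethanol for at least 24 h. They were stained with propidium iodide plus RNase A for 30 min at 37 °C and analysed by flow cytometry for phase distribution.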

MDA-MB-231 [11] = experiment: Cell cycle arrest in human MDA-MB-231 cells assessed as decrease in S-phase at 0.25 to 0.5 uM after 24 hrs by propidium iodide-staining based flow cytometric analysis; format: functional; in short: as §3
MCF7 [12] = experiment: Induction of autophagy in human MCF7 cells assessed as increase in LC3-2 level at 0.25 to 0.5 uM after 48 hrs by Western blot analysis; format: functional, cell-based
In short: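 Cells were treated for 48 h (2 days) with varying concentrations. Whole-cell lysates were immunoblotted for LC3B-II with β-actin as the internal control. Membranes were blocked in 5% skim milk, incubated with primary antibody overnight at 4 °C, then with peroxidase-conjugated secondary, and developed by ECL.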

MDA-MB-231 [13] = experiment: Induction of autophagy in human MDA-MB-231 cells assessed as increase in LC3-2 puncta level after 48 hrs by immunofluorescence staining based microscopic analysis; format: functional, cell-based
In short: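 Cells seeded on glass coverslips in complete 1640 or DMEM and incubated with inhibitors at different concentrations for 48 h. Fixed in 4% paraformaldehyde, permeabilized with 0.15% Triton X-100, blocked in 4% BSA/PBS for 1 h at room temperature. Anti-LC3B (1:200) overnight, then FITC-conjugated secondary, DAPI nuclear stain. LC3B-II puncta viewed by fluorescence microscopy.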

Homo sapiens [14] = organism: Homo sapiens; experiment: Inhibition of mTORC1 in human MCF7 cells assessed as reduction in 4E-BP1 phosphorylation at Ser65 residues at 0.25 to 0.5 uM by Western blot analysis; format: cell-based
In short: (§4)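 Cells treated with the indicated concentrations, then whole-cell lysates immunoblotted. mTORC1 activity read as S6 and 4E-BP1 phosphorylation; mTORC2 activity read as AKT Ser473 phosphorylation. Blocking in 5% skim milk, primary antibodies at 4 °C overnight, peroxidase-conjugated secondary, ECL detection.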

Homo sapiens [15] = organism: Homo sapiens; experiment: Inhibition of mTORC1 in human T47D cells assessed as reduction in S6 phosphorylation at Ser 240/244 residues at 0.25 to 0.5 uM by Western blot analysis; format: cell-based; in short: as §4
Homo sapiens [16] = organism: Homo sapiens; experiment: Inhibition of mTORC1 in human MCF7 cells assessed as reduction in S6 phosphorylation at Ser 240/244 residues at 0.25 to 0.5 uM by Western blot analysis; format: cell-based; in short: as §4
Homo sapiens [17] = organism: Homo sapiens; experiment: Inhibition of mTORC1 in human SiHa cells assessed as reduction in S6 phosphorylation at Ser 240/244 residues at 0.25 to 0.5 uM by Western blot analysis; format: cell-based; in short: as §4
Homo sapiens [18] = organism: Homo sapiens; experiment: Inhibition of mTORC2 in human SiHa cells assessed as reduction in AKT phosphorylation at Ser473 residues at 0.25 to 0.5 uM by Western blot analysis; format: cell-based
In short: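 Cells exposed to a range of compound concentrations; whole-cell lysates immunoblotted for phospho-AKT (Ser473) as the mTORC2 readout, alongside S6 and 4E-BP1 phosphorylation for mTORC1. Membranes blocked in 5% skim milk, primary antibodies overnight at 4 °C, peroxidase-conjugated anti-mouse or anti-rabbit IgG secondary, ECL detection. Rapamycin as comparator.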

HeLa = experiment: Inhibition of mTORC2 in human HeLa cells assessed as reduction in AKT phosphorylation at Ser473 residues at 0.5 to 1 uM by Western blot analysis; format: cell-based; in short: as §4
T47D [19] = experiment: Antitumor activity against human T47D cells xenografted in BALB/c nude mouse assessed as decrease in tumor growth at 15 mg/kg, po administered via gavage after 3 weeks relative to control; format: functional; conditions: 504 h, read-out: TGI
[20] = Cmax in Sprague-Dawley rat at 20 mg/kg, iv administered as single dose by HPLC analysis; format: ADME, organism-based; parameters: dose 20 mg/kg, route intravenous; conditions: in vivo
In short: (§5)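 Rats fasted overnight, then given one 20 mg/kg dose either iv or po. Blood was collected and centrifuged at once to obtain plasma. Plasma drug levels were measured by HPLC, and PK parameters were derived from the concentration-time data.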

[21] = Cmax in Sprague-Dawley rat at 20 mg/kg, po administered as single dose by HPLC analysis; format: ADME, organism-based; parameters: dose 20 mg/kg, route oral; conditions: in vivo; in short: as §5
[22] = Protein binding in rabbit plasma at 4 uM after 4 hrs by equilibrium dialysis method; format: ADME, cell-free, Oryctolagus cuniculus; conditions: read-out: PPB (converted)
In short: (§6)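 Plasma protein binding measured in rabbit and human plasma with compound at 4 μM over a 4 h period; result given as percent bound.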

[23] = Protein binding in human plasma at 4 uM after 4 hrs by equilibrium dialysis method; format: ADME, cell-free; conditions: read-out: PPB (converted); in short: as §6

Sequence of Serine-protein kinase ATM (Q13315 whole entry): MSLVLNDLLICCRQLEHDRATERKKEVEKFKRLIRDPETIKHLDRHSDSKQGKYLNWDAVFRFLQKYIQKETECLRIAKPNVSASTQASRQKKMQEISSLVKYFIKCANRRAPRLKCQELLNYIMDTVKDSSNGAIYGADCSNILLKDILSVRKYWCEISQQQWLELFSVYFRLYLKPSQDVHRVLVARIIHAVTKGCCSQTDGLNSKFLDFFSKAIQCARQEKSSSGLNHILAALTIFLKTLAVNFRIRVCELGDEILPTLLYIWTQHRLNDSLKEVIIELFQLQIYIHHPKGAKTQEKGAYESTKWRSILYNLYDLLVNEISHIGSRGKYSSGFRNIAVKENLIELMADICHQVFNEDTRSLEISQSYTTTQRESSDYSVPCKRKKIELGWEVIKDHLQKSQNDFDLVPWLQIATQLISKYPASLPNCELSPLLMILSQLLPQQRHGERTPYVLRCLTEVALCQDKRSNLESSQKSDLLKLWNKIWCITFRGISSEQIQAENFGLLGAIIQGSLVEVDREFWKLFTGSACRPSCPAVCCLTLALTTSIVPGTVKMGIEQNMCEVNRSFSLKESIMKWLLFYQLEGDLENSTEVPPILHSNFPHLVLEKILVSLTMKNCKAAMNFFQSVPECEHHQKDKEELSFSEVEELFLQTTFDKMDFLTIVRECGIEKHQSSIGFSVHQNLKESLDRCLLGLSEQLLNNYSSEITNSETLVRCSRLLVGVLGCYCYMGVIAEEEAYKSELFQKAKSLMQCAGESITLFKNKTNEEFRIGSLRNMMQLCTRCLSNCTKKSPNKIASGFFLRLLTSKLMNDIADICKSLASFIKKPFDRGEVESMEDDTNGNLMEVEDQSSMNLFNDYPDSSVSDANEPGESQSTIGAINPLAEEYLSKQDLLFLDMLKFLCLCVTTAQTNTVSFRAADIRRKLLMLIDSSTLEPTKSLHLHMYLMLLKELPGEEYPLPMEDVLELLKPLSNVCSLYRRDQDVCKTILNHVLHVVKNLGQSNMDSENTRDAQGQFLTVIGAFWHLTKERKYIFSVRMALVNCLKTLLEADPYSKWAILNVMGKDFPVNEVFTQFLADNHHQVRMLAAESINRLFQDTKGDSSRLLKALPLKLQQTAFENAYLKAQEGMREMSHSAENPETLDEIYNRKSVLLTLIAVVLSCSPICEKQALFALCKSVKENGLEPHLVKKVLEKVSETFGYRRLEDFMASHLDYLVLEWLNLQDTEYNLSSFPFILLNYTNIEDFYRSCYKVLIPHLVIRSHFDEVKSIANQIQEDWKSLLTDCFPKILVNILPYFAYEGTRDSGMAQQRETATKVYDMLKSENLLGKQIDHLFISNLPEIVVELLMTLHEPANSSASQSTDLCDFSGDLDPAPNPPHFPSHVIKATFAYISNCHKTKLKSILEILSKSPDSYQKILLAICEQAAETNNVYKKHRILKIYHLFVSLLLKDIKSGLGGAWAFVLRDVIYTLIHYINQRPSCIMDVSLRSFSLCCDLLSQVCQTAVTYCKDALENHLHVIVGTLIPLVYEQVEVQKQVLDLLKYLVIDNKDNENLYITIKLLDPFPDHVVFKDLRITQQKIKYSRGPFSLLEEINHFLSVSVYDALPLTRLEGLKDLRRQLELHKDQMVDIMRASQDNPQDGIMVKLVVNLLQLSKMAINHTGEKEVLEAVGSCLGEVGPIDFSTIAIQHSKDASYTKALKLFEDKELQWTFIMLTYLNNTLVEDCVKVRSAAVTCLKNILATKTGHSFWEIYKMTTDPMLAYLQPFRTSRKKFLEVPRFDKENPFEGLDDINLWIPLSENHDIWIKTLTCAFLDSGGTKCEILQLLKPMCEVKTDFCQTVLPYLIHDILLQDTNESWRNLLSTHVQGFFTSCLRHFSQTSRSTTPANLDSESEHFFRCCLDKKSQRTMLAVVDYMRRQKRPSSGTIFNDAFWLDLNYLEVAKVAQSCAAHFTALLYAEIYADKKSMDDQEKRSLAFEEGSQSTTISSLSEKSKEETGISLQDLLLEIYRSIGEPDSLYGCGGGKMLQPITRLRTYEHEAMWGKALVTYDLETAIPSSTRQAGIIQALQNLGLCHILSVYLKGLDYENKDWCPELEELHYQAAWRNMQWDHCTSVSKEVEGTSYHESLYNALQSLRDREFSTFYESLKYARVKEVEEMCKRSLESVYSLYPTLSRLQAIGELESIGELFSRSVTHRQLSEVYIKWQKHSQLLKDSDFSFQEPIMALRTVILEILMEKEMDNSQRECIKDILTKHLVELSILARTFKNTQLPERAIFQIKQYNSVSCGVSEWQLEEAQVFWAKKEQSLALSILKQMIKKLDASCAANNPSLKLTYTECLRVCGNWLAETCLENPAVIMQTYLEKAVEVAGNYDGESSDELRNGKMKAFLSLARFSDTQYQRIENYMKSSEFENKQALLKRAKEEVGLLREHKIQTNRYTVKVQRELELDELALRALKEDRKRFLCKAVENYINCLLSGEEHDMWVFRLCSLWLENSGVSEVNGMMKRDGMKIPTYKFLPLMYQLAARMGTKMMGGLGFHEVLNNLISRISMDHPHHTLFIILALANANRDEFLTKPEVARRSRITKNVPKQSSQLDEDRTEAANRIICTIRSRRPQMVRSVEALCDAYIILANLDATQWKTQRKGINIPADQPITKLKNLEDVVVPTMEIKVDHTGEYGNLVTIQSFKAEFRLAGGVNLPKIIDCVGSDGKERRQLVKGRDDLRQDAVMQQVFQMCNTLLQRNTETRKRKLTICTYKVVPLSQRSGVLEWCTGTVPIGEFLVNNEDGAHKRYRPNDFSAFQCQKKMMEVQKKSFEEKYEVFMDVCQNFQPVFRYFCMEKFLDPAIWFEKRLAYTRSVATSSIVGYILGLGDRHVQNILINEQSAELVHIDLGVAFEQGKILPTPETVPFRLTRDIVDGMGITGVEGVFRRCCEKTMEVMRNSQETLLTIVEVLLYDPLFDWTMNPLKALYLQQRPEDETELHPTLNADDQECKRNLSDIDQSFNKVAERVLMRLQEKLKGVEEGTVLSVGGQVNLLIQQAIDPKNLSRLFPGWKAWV
Sequence of mTOR/FKBP12A/FKBP12B (P62942 2-108 limits assumed, other chains not shown): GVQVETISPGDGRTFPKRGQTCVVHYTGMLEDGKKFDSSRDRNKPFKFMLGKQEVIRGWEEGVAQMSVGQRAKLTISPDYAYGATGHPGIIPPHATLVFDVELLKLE
Sequence of mTOR/FKBP12A/FKBP12B (P68106 whole entry, other chains not shown): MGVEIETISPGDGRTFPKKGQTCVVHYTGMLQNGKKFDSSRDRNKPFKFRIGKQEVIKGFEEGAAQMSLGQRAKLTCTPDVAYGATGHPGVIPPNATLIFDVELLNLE

IC50 (MCF7 [1]): 103 nM
IC50 (T47D [2]): 205 nM
IC50 (SK-OV-3): 1850 nM
IC50 (mTOR/FKBP12A/FKBP12B): 8 nM
IC50 [3]: 62 nM
inhibition (Mus musculus [4]): 9%
inhibition [5]: 8%
inhibition [6]: 4%
inhibition (Mus musculus [7]): 10%
inhibition [8]: 2%
inhibition [9]: 13%
Cmax [20]: 4470 ng/mL
Cmax [21]: 807 ng/mL
fraction unbound at 4 h, 4 µM [22]: 0.399
fraction unbound at 4 h, 4 µM [23]: 0.36
Compound: N#CCN1CCC(n2c(=O)cnc3cnc4ccc(-c5ccc(N)nc5)cc4c32)CC1
Activity (MCF7 [10]): Active
Activity (MDA-MB-231 [11]): Active
Activity (MCF7 [12]): Active
Activity (MDA-MB-231 [13]): Dose-dependent effect
inhibition (Homo sapiens [14]): Active
inhibition (Homo sapiens [15]): Active
inhibition (Homo sapiens [16]): Active
inhibition (Homo sapiens [17]): Active
inhibition (Homo sapiens [18]): Active
inhibition (HeLa): Active
inhibition in vivo at 15 mg/kg (T47D [19]): 63.2%
